Screening data: PubChem BioAssay, several laboratories
Only some compounds are listed: those with a hit (about 1.9% of all), similar ones and a draw of the others.
NadD block – inhibitors of S. aureus NadD, primary screen, biochemical, colorimetric, uHTS; Nicotinate-nucleotide adenylyltransferase NadD (Staphylococcus aureus N315); purified NadD enzyme, colorimetric absorbance read-out; inhibition, % at 20 µM; actives 0.78% (n = 360,000); AID 602399, 2012; in the data active means inhibition above about 26%
IMP-1 inh – IMP-1 metallo-beta-lactamase inhibitors, primary screen, biochemical, epi-absorbance readout, Pseudomonas aeruginosa enzyme. metallo-beta-lactamase IMP-1 (Pseudomonas aeruginosa). purified IMP-1, nitrocefin hydrolysis, epi-absorbance fluorescence. inhibition, % at 5.6 µM. actives 0.45% (n = 290,000). AID 1556, 2009;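 active means inhibition above the mean plus 3 SD of all compounds in the same screening run, cut at about 4.5% in these data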
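assay system = purified recombinant IMP-1 metallo-beta-lactamase enzyme | schedule = 15 min preincubation plus 25 min reaction at 25 °C | signal = Epi-absorbance fluorescence, 480 nm excitation, 530 nm emission | read-out basis = percent inhibition from optical density relative to buffer-blank wells | controls = IMP-1 with DMSO as 0%, enzyme-free DMSO as 100%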
VIM-2 inh – VIM-2 metallo-beta-lactamase inhibitors, primary screen, biochemical, epi-absorbance readout, Pseudomonas aeruginosa enzyme; actives 0.89% (n = 290,000); inhibition, % at 5.6 µM; purified VIM-2, nitrocefin hydrolysis, epi-absorbance fluorescence;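 active means inhibition above the mean of all tested compounds plus 3 SD, cutoff set per screening run, cut at about 7.5% in these data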;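 further: red hydrolysis product quenches plate fluorescence so inhibitors raise well fluorescence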
HCV core dimer – inhibitors of HCV core protein dimerization, primary screen, biochemical, TR-FRET, high-throughput; inhibition, % at 5 µM; TR-FRET GST/Flag-core106 dimerization, 1536-well; actives 0.33% (n = 300,000);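 active means inhibition above the mean of all tested compounds plus 3 SD, set per screening campaign, cut at about 45% in these data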
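assay system = GST-tagged and Flag-tagged HCV core protein residues 1-106 | controls = unlabelled core106 and no-GST-core106 wells | incubation = compound-protein-antibody incubation 4 h at 22.5 °C | probe or stimulus = Eu donor and XL665 acceptor anti-tag antibodies | read-out = % inhibition based on acceptor/donor emission ratio | signal = TR-FRET 671 and 617 nm emission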
NadD inh conf – inhibitors of S. aureus NadD, confirmation, biochemical, colorimetric, single concentration | purified S. aureus NadD, colorimetric enzyme assay | inhibition, % at 20 µM | actives 13% (n = 2,000) | shares compounds with NadD block; in the data active means inhibition mostly above about 42%, no sharp cut-off; inactive means mostly below about 42%
Of the large screens only hits and unclear results are named; the others gave an inactive call (follow-up assays come after a bar, where shown).

Cc1cc(C)n(-c2cc(N3CCN(S(=O)(=O)c4ccc5ccccc5c4)CC3)ccc2[N+](=O)[O-])n1	NadD block 50.1, HCV core dimer 54.0 | NadD inh conf inactive
CC(C)(C)c1ccc(OCCCC(=O)Nc2ccc(S(N)(=O)=O)cc2)cc1	none
COc1cccc(OCc2cc(/C=N/Nc3ccc(C(=O)O)cc3)ccc2OC)c1	NadD block 46.4 | NadD inh conf 53.4
O=[N+]([O-])c1ccc(Nc2nc(N/N=C/c3cccc(F)c3)nc(N3CCCC3)n2)cc1	NadD block 38.3 | NadD inh conf inactive
Cc1cc(F)ccc1S(=O)(=O)Nc1ccccc1C(=O)Nc1ccccc1-c1nc2ccccc2[nH]1	NadD block 33.3 | NadD inh conf inactive
Cc1ccc(C)c(N(C(=O)c2ccco2)C(C(=O)NC2CCCC2)c2ccco2)c1 (stereo not drawn)	none
CCOC(=O)c1oc2ccc(/C=N/O)c(Cl)c2c1C	none
O=C(CN1c2ccccc2Sc2ccccc21)NNC(=S)Nc1ccc(Cl)cc1Cl	NadD block 36.8 | NadD inh conf 51.0
O=C1c2ccc(-c3ccc(Cl)c(C(F)(F)F)c3)cc2S(=O)(=O)c2cccc(C(=O)N3CCN(c4ncc(Br)cn4)CC3)c21	NadD block 52.5 (no result: IMP-1 inh, VIM-2 inh, HCV core dimer) | NadD inh conf inactive
CCCN(C(=O)COC(=O)CSc1ccc([N+](=O)[O-])cc1)C1CCS(=O)(=O)C1 (stereo not drawn)	none (no result: IMP-1 inh, VIM-2 inh, HCV core dimer)
O=[N+]([O-])c1cc2c(cc1/C=N/Nc1nc(Nc3ccccc3)nc(N3CCCCC3)n1)OCO2	NadD block 39.4 | NadD inh conf inactive
Cc1ccc(C(=O)O[C@H](C(=O)O)[C@H](OC(=O)c2ccc(C)cc2)C(=O)O)cc1	none
CC(C)(C)S(=O)N1Cc2ccc(CO)cc2[C@@H]1CCO (stereo partly drawn)	none (no result: IMP-1 inh, VIM-2 inh, HCV core dimer)
Cc1nonc1NC(=O)CSc1nc2cc(Cl)ccc2c2c1CCCC2	NadD block 30.4 | NadD inh conf inactive
CC1(C)N=C(c2ccccc2)C(c2ccccc2)=N1	none (no result: IMP-1 inh, VIM-2 inh, HCV core dimer)
O=C(Nc1ccc(Cl)c(C(F)(F)F)c1)[C@@H]1CC=C[C@@H]2CCN(C3CC3)C(=O)[C@@H]21	none (no result: IMP-1 inh, VIM-2 inh)
O=C1NC(=O)C(=O)N1	none (no result: IMP-1 inh, VIM-2 inh)
CC1(C)CC(NS(=O)(=O)c2ccc3ccccc3c2)CC(C)(C)N1	none
S=c1nc[nH]c2c1sc1nc(N3CCOCC3)c3c(c12)CCCC3	NadD block 32.8, HCV core dimer 61.1 | NadD inh conf inactive
CC(C)N1CCc2c(sc(NC(=O)c3nc4ccccc4s3)c2C(N)=O)C1	none
Nc1ccc2cccc(O)c2c1	NadD block 41.2 (no result: IMP-1 inh, VIM-2 inh, HCV core dimer) | NadD inh conf inactive
COc1ccc(/C=N/NC(=O)c2ccc(CN3c4cccc5cccc(c45)S3(=O)=O)cc2)cc1	NadD block 31 | NadD inh conf inactive
Cc1cccc(C)c1Nc1n[nH]c(=S)s1	none (no result: IMP-1 inh, VIM-2 inh, HCV core dimer)
CCn1c(=O)cc(OCC(=O)NCCCN2CCCC2=O)c2ccccc21	none
Cc1ccc(CNC(=O)c2ccc(N3CCC4(CC3)CC(c3cccc(Br)c3)=NO4)c(NC(=O)c3ccc(Cl)c([N+](=O)[O-])c3)c2)cc1	NadD block 33.7 (no result: IMP-1 inh, VIM-2 inh, HCV core dimer) | NadD inh conf inactive
COC(=O)c1ccc(C)c(NC(=O)C(CCSC)NC(=O)c2cc(OC)c(OC)c(OC)c2)c1 (stereo not drawn)	none
CCOc1ccc2nc(NC(=O)c3cccc(-c4cc5ccccc5oc4=O)c3)sc2c1	NadD block 38.8 | NadD inh conf inactive
COc1ccc(OC)c2c1cc(C(=O)N[C@H](C(=O)N1CCC(C(=O)O)CC1)C(C)C)n2C	none (no result: HCV core dimer)
COc1cc(/C=N/NC(=O)c2ccc(CN3c4cccc5cccc(c45)S3(=O)=O)cc2)cc(OC)c1O	none (no result: HCV core dimer)
Cc1cccc(NS(=O)(=O)c2ccc3[nH]c(=O)cc(C(=O)OC(C)C(=O)Nc4ccc([N+](=O)[O-])cc4)c3c2)c1 (stereo not drawn)	NadD block 43 | NadD inh conf inactive
O=C(N/N=C\C=C\c1ccco1)c1cc(-c2ccc3ccccc3c2)n[nH]1	NadD block 54 | NadD inh conf 69
Cc1c(N=C2N=C(NC(=O)c3cccs3)c3ccccc32)c(=O)n(-c2ccccc2)n1C	NadD block 31 | NadD inh conf inactive
